Reference: ChEMBL document CHEMBL3745596, “Chlorophenoxy aminoalkyl derivatives as histamine H(3)R ligands and antiseizure agents” (Bioorg Med Chem, 2016)
Active and inactive are the calls of the source.

How the values were obtained:
Mus musculus [1] = test: Anticonvulsant activity in ip dosed CF1 albino mouse assessed as protection against maximal electroshock-induced seizure after 0.5 hrs; assay type: functional
In short: (§1)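 Male CF-1 mice dosed ip as suspension in 0.5% methylcellulose. Corneal electrodes deliver 60 Hz alternating current, 50 mA for […], after a drop of 0.5% tetracaine HCl in 0.9% NaCl per eye. Protection means abolition of hindlimb tonic extension; scored as protected/tested, or ED50 with 95% confidence interval.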

Mus musculus [2] = test: Anticonvulsant activity in ip dosed CF1 albino mouse assessed as protection against subcutaneous pentetrazole-induced seizure after 0.5 hrs; assay type: functional
In short: (§2)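 Male CF-1 mice, ip in 0.5% methylcellulose; pentetrazole at CD97 (85 mg/kg) injected subcutaneously in a loose fold of neck skin. Observed 30 min; absence of even a threshold seizure (single clonic spasm lasting at least 5 s) counted as protection. Scored protected/tested, or ED50.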

Mus musculus [3] = test: Protective index, ratio of TD50 for ip dosed CF1 albino mouse to ED50 for ip dosed CF1 albino mouse assessed as protection against maximal electroshock-induced seizure after 0.5 hrs; assay type: functional
In short: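 PI = TD50/ED50. Male CF-1 mice or male Sprague–Dawley rats given compound ip as 0.5% methylcellulose suspension. MES: 60 Hz corneal current, 50 mA mice or 150 mA rats, for […] after tetracaine eye drops; protection is abolition of hindlimb tonic extension.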

Rattus norvegicus [4] = test: Anticonvulsant activity in Sprague-Dawley rat assessed as protection against pilocarpine-induced convulsive status epilepticus at 65 mg/kg, ip; assay type: functional, organism-based
In short: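 Male Sprague Dawley rats (150–180 g) dosed ip, pilocarpine 50 mg/kg ip given; compound dosed immediately at first behavioral Stage 3 seizure or 30 min later. Number protected from Racine Stage 3 or greater seizures recorded.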

[5] = Neuroprotective activity in hippocampal slice (unknown origin) assessed as protection against kainic acid-induced cell death using propidium iodide staining; assay type: functional; settings: Hippocampus
In short: (§3)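 Organotypic hippocampal slice cultures exposed to NMDA or kainic acid alone or with compound; propidium iodide in all wells; PI fluorescence intensity of slices, proportional to cell death, compared with excitotoxin-only slices; qualitative.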

[6] = Neuroprotective activity in hippocampal slice (unknown origin) assessed as protection against NMDA-induced cell death using propidium iodide staining; assay type: functional; settings: Hippocampus; in short: as §3
Mus musculus [7] = test: Analgesic activity in mouse assessed as inhibition of formalin-induced paw licking behavior at 13 mg/kg, ip after 0.25 hrs; assay type: functional, organism-based
In short: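 Male albino mice, ip in 0.5% methylcellulose; 0.5% formalin injected sub-dermally into right hindpaw plantar surface 0.25 h after dosing. Paw licking observed for the first 2 min of each 5-min epoch up to 40 min after dosing; cumulative licking duration compared with vehicle-pretreated group, acute and inflammatory phases.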

Histamine H3 receptor = Histamine H3 receptor (Homo sapiens, UniProt Q9Y5N1); test: Displacement of [3H]-Nalpha-methylhistamine from human recombinant histamine H3 receptor expressed in HEK293 cells after 90 mins; assay type: cell-based
Chain of Histamine H3 receptor (Q9Y5N1 whole entry): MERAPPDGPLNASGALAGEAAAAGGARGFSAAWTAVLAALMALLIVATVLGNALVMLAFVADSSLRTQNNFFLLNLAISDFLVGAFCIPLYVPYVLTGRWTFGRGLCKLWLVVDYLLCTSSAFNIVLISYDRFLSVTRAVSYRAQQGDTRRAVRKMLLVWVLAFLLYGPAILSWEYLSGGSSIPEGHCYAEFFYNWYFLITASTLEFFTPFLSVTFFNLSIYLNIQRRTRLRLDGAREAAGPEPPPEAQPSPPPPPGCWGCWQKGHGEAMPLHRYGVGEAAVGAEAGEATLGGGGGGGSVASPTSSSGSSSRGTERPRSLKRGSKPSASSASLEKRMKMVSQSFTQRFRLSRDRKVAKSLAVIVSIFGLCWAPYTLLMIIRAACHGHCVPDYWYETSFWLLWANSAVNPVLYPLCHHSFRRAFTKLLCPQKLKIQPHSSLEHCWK

Mus musculus [8] = test: Anticonvulsant activity in CF1 albino mouse assessed as protection against maximal electroshock-induced seizure at 3 mg/kg, ip after 0.5 hrs; assay type: functional, organism-based; in short: as §1
Mus musculus [9] = test: Anticonvulsant activity in CF1 albino mouse assessed as protection against maximal electroshock-induced seizure at 10 mg/kg, ip after 0.5 hrs; assay type: functional, organism-based; in short: as §1
Mus musculus [10] = test: Anticonvulsant activity in CF1 albino mouse assessed as protection against maximal electroshock-induced seizure at 30 mg/kg, ip after 0.5 hrs; assay type: functional, organism-based; in short: as §1
Mus musculus [11] = test: Anticonvulsant activity in CF1 albino mouse assessed as protection against maximal electroshock-induced seizure at 30 mg/kg, ip after 4 hrs; assay type: functional, organism-based; in short: as §1
Mus musculus [12] = test: Anticonvulsant activity in CF1 albino mouse assessed as protection against subcutaneous pentetrazole-induced seizure at 30 mg/kg, ip after 0.5 hrs; assay type: functional, organism-based; in short: as §2
Mus musculus [13] = test: Anticonvulsant activity in CF1 albino mouse assessed as protection against subcutaneous pentetrazole-induced seizure at 30 mg/kg, ip after 4 hrs; assay type: functional, organism-based; in short: as §2
Mus musculus [14] = test: Neurotoxicity in CF1 albino mouse at 3 mg/kg, ip after 0.5 hrs by rotarod test; assay type: toxicity, organism-based; settings: in vivo
In short: (§4)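 Rotarod neurotoxicity in male albino CF-1 mice dosed ip with compound suspended in 0.5% methylcellulose. Animal placed on a 1 inch diameter knurled plastic rod rotating at 6 rpm. Neurotoxicity scored when the animal falls off three times within 1 min. Readout is number of animals toxic/number tested at the stated time after dosing. TD50 with 95% confidence interval from the quantitative study.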

Mus musculus [15] = test: Neurotoxicity in CF1 albino mouse at 10 mg/kg, ip after 0.5 hrs by rotarod test; assay type: toxicity, organism-based; settings: in vivo
In short: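 Rotarod neurotoxicity in male CF-1 mice dosed ip as 0.5% methylcellulose suspension: mouse placed on 1 inch knurled rod rotating at 6 rpm; toxicity when the animal falls off three times within 1 min, with other signs noted. Scored as toxic/tested at 0.5 h and 4 h.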

Mus musculus [16] = test: Neurotoxicity in CF1 albino mouse at 30 mg/kg, ip after 0.5 hrs by rotarod test; assay type: toxicity, organism-based; settings: in vivo; in short: as §4
Mus musculus [17] = test: Neurotoxicity in CF1 albino mouse at 30 mg/kg, ip after 4 hrs by rotarod test; assay type: toxicity, organism-based; settings: in vivo; in short: as §4
Mus musculus [18] = test: Neurotoxicity in CF1 albino mouse at 100 mg/kg, ip after 4 hrs by rotarod test; assay type: toxicity, organism-based; settings: in vivo; in short: as §4
Mus musculus [19] = test: Neurotoxicity in CF1 albino mouse assessed as death at 300 mg/kg, ip after 0.5 hrs by rotarod test; assay type: toxicity, organism-based; settings: in vivo
In short: (§5)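 Male albino CF-1 mice dosed ip with compound suspended in 0.5% methylcellulose, then placed on a 1-inch knurled plastic rod turning at 6 rpm. A fall three times within 1 min counted as neurotoxicity. Observations were made at 0.5 h and 4 h after dosing. Result given as animals showing toxicity per animals tested, with the kind of toxicity recorded.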

Mus musculus [20] = test: Neurotoxicity in CF1 albino mouse at 300 mg/kg, ip after 4 hrs by rotarod test; assay type: toxicity, organism-based; settings: in vivo; in short: as §4
Mus musculus [21] = test: Neurotoxicity in CF1 albino mouse assessed as death at 100 mg/kg, ip after 0.5 hrs by rotarod test; assay type: toxicity, organism-based; settings: in vivo; in short: as §5
Rattus norvegicus [22] = test: Anticonvulsant activity in Sprague-Dawley rat assessed as protection against maximal electroshock-induced seizure at 30 mg/kg, po; assay type: functional
Mus musculus [23] = test: Anticonvulsant activity in CF1 albino mouse assessed as protection against 6 Hz-psychomotor-induced seizure at 50 mg/kg, ip after 1 hr; assay type: functional, organism-based
In short: (§6)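 Male CF-1 mice, ip suspension in 0.5% methylcellulose. Corneal stimulation 0.2 ms monopolar rectangular pulses at 6 Hz, 32 mA for 3 s via constant-current device; mice without minimal clonic phase seizure counted protected. Groups of four; read at 0.25, 0.5, 1, 2, 4 h; result as protected/tested.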

Mus musculus [24] = test: Anticonvulsant activity in CF1 albino mouse assessed as protection against 6 Hz-psychomotor-induced seizure at 50 mg/kg, ip after 2 hrs; assay type: functional, organism-based; in short: as §6
Mus musculus [25] = test: Anticonvulsant activity in CF1 albino mouse assessed as protection against 6 Hz-psychomotor-induced seizure at 50 mg/kg, ip after 4 hrs; assay type: functional, organism-based; in short: as §6
Mus musculus [26] = test: Neurotoxicity in CF1 albino mouse at 50 mg/kg, ip after 0.5 hrs by rotarod test; assay type: toxicity, organism-based; settings: in vivo; in short: as §4
Mus musculus [27] = test: Neurotoxicity in CF1 albino mouse at 50 mg/kg, ip after 2 hrs by rotarod test; assay type: toxicity, organism-based; settings: in vivo; in short: as §4
Mus musculus [28] = test: Neurotoxicity in CF1 albino mouse at 50 mg/kg, ip after 4 hrs by rotarod test; assay type: toxicity, organism-based; settings: in vivo; in short: as §4
Mus musculus [29] = test: Anticonvulsant activity in CF1 albino mouse assessed as protection against 6 Hz-psychomotor-induced seizure at 25 mg/kg, ip after 0.25 to 4 hrs; assay type: functional, organism-based; in short: as §6
Mus musculus [30] = test: Neurotoxicity in CF1 albino mouse at 25 mg/kg, ip after 0.25 to 4 hrs by rotarod test; assay type: toxicity, organism-based; settings: in vivo; in short: as §4
Mus musculus [31] = test: Neurotoxicity in ip dosed CF1 albino mouse after 0.25 hrs by rotarod test; assay type: toxicity, organism-based; settings: in vivo
In short: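 Rotarod neurotoxicity in male albino CF-1 mice dosed ip with compound suspended in 0.5% methylcellulose. Animal placed on a 1 inch diameter knurled plastic rod rotating at 6 rpm. Neurotoxicity scored when the animal falls off three times within 1 min. Readout is number of animals toxic/number tested at the stated time after dosing.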

Mus musculus [32] = test: Anticonvulsant activity in ip dosed CF1 albino mouse assessed as protection against maximal electroshock-induced seizure after 0.25 hrs; assay type: functional; in short: as §1
Mus musculus [33] = test: Anticonvulsant activity in ip dosed CF1 albino mouse assessed as protection against subcutaneous pentetrazole-induced seizure after 0.25 hrs; assay type: functional; in short: as §2
Mus musculus [34] = test: Protective index, ratio of TD50 for ip dosed CF1 albino mouse to ED50 for ip dosed CF1 albino mouse assessed as protection against maximal electroshock-induced seizure after 0.25 hrs; assay type: functional
Mus musculus [35] = test: Anticonvulsant activity in CF1 albino mouse assessed as protection against maximal electroshock-induced seizure at 100 mg/kg, ip after 0.5 hrs; assay type: functional, organism-based; in short: as §1
Mus musculus [36] = test: Anticonvulsant activity in CF1 albino mouse assessed as protection against maximal electroshock-induced seizure at 100 mg/kg, ip after 4 hrs; assay type: functional, organism-based; in short: as §1
Mus musculus [37] = test: Anticonvulsant activity in CF1 albino mouse assessed as protection against subcutaneous pentetrazole-induced seizure at 100 mg/kg, ip after 0.5 hrs; assay type: functional, organism-based; in short: as §2
Mus musculus [38] = test: Anticonvulsant activity in CF1 albino mouse assessed as protection against subcutaneous pentetrazole-induced seizure at 100 mg/kg, ip after 4 hrs; assay type: functional, organism-based; in short: as §2
Mus musculus [39] = test: Neurotoxicity in CF1 albino mouse assessed as death and loss of righting reflux at 300 mg/kg, ip after 0.5 hrs by rotarod test; assay type: toxicity, organism-based; settings: in vivo; in short: as §5
Mus musculus [40] = test: Anticonvulsant activity in CF1 albino mouse assessed as protection against 6 Hz-psychomotor-induced seizure at 100 mg/kg, ip after 0.5 to 1 hr; assay type: functional, organism-based; in short: as §6
Mus musculus [41] = test: Neurotoxicity in CF1 albino mouse at 100 mg/kg, ip after 0.25 to 2 hrs by rotarod test; assay type: toxicity, organism-based; settings: in vivo; in short: as §4

SMILES	Activity (Rattus norvegicus [4])	Activity [5]	Activity [6]	Ki (Histamine H3 receptor) [nM]	Activity (Mus musculus [8])	Activity (Mus musculus [9])	Activity (Mus musculus [10])	Activity (Mus musculus [11])	Activity (Mus musculus [12])	Activity (Mus musculus [13])	Activity (Mus musculus [14])	Activity (Mus musculus [15])	Activity (Mus musculus [16])	Activity (Mus musculus [17])	Activity (Mus musculus [18])	Activity (Mus musculus [20])	Activity (Rattus norvegicus [22]) [%]	TD50 (median neurotoxic dose) (Mus musculus [31]) [mg/kg]	also measured
CC1CCN(CCCCCCOc2ccc(Cl)cc2)CC1.O=C(O)C(=O)O	Active	inactive	inactive	189	inactive	Active	Active	Active	inactive	inactive	Non-toxic	Non-toxic	Non-toxic	Non-toxic	Non-toxic	Non-toxic	25	40.77	ED50 (Mus musculus [1]): 13 mg/kg; ED50 (Mus musculus [2]): > 30 mg/kg; Ratio TD50/ED50 (Mus musculus [3]): 3.1; Activity (Mus musculus [7]): inactive; Activity (Mus musculus [19]): Toxic; Activity (Mus musculus [21]): Toxic; Activity (Mus musculus [23]): inactive; Activity (Mus musculus [24]): inactive; Activity (Mus musculus [25]): inactive; Activity (Mus musculus [26]): Non-toxic; Activity (Mus musculus [27]): Non-toxic; Activity (Mus musculus [28]): Non-toxic; Activity (Mus musculus [29]): inactive; Activity (Mus musculus [30]): Toxic
CC1CCCN(CCCCCCOc2ccc(Cl)cc2)C1.O=C(O)C(=O)O (stereo not given)	Active	inactive	inactive	205	inactive	inactive	Active	inactive	inactive	inactive	Non-toxic	Non-toxic	Non-toxic	Non-toxic	Non-toxic	Non-toxic	25	50.4	ED50 (Mus musculus [32]): 16.8 mg/kg; ED50 (Mus musculus [33]): > 50 mg/kg; Ratio TD50/ED50 (Mus musculus [34]): 3; Activity (Mus musculus [35]): Active; Activity (Mus musculus [36]): Active; Activity (Mus musculus [37]): inactive; Activity (Mus musculus [38]): inactive; Activity (Mus musculus [39]): Toxic; Activity (Mus musculus [40]): inactive; Activity (Mus musculus [41]): Toxic
